Results collected from several papers.
Target: Serine/threonine-protein kinase DCLK2 (DCLK2, Homo sapiens, UniProt Q8N568)
One construct used (Q8N568 1-766): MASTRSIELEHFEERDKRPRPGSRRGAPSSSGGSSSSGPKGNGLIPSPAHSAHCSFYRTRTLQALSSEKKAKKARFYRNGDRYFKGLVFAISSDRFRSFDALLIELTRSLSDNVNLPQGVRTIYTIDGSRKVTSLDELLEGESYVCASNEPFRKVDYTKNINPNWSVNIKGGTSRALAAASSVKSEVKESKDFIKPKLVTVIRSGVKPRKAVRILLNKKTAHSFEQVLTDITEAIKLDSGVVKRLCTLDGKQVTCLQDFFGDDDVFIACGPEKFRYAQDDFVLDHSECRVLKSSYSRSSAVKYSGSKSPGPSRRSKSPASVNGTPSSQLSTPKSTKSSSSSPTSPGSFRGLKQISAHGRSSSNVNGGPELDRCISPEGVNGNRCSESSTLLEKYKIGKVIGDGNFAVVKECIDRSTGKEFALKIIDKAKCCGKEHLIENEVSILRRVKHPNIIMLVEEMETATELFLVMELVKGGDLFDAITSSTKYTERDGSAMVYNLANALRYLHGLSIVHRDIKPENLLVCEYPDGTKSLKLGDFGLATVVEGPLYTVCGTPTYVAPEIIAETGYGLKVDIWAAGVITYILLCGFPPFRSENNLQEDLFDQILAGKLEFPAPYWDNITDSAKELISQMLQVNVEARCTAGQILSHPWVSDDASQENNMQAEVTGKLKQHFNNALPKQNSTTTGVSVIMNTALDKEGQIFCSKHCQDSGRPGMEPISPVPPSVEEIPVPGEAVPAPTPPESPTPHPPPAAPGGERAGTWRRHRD

| SMILES | observed | technique | concentration | remaining binding [%] |
| --- | --- | --- | --- | --- |
| CCOCCn1cc(C(=O)Nc2ccc(-n3nc(-c4cccnc4)cc3C(F)(F)F)cn2)ccc1=O | cell-free assay | competition with immobilised ligand | 1 µM | 89 |
| O=C(Nc1c[nH]nc1C(=O)NC1CCNCC1)c1cc(F)cc(F)c1 | binding | competition with immobilised ligand | 1 µM | 100 |
| O=C(c1ccc(Nc2ncc(Cl)c(-c3cc4ccccc4s3)n2)cc1)N1CCC(N2CCCC2)CC1 | binding | competition with immobilised ligand | 1 µM | 90 |
| CNCc1ccccc1-c1csc([C@H](C)Nc2nc(C)nc3cc(OC)c(OC)cc23)c1 | cell-free assay | competition with immobilised ligand | 1 µM | 100 |
| O=C(NCCCN1CCOCC1)c1ccc(Nc2nccc(-c3cc4ccccc4s3)n2)cc1 | binding | competition with immobilised ligand | 1 µM | 98 |
| CCC(=O)N[C@H]1CC[C@@H](C(=O)N(C)c2ccc(-c3nc4ccccc4o3)cc2)C1 | cell-free assay | competition with immobilised ligand | 1 µM | 98 |
| O=C(c1ccc(Nc2ncc(Cl)c(-c3ccc(Cl)s3)n2)cc1)N1CCC(N2CCCC2)CC1 | binding | competition with immobilised ligand | 1 µM | 90 |
| COc1cnc(Nc2cccc(S(N)(=O)=O)c2)nc1N1CCN(c2ccccc2)CC1 | binding | competition with immobilised ligand | 1 µM | 92 |
| c1cncc(-c2cccc(Nc3nccc(NC4CCCCC4)n3)c2)c1 | binding | competition with immobilised ligand | 10 µM | 100 |
| CN(C)c1ncc(F)c(-c2cnn3ncccc23)n1 | binding |  | 1 µM | 96 |
| FC(F)(F)Oc1cccc(-c2cnc3ccc(-c4ccncc4)nn23)c1 | cell-free assay | competition with immobilised ligand | 5 µM | 100 |
| CN(CCCC(F)(F)F)c1nccc(-c2cnn3ncccc23)n1 | binding |  | 1 µM | 88 |
| NS(=O)(=O)c1cc(NC(=O)Cc2ccccc2)ccc1Oc1cccc(Cl)c1 | cell-free assay | competition with immobilised ligand | 1 µM | 99 |
| Nc1ncc2c(n1)-c1c([nH]c3ccc(C#CC4CC4)cc13)CCCC2 | binding | competition with immobilised ligand | 1 µM | 89 |
| CN(c1nccc(-c2cnn3ncccc23)n1)C1CC1 | binding |  | 1 µM | 100 |
| CO[C@@H](C)c1c(Nc2ccc([C@@H](N(C)C(=O)C3CCS(=O)(=O)CC3)C(F)(F)F)cc2)cnc2cc(Cl)nn12 | cell-free assay | competition with immobilised ligand | 1 µM | 95 |
| COc1ncc2cc3ccccc3nc2c1C#N | cell-free assay | competition with immobilised ligand | 5 µM | 94 |
| Cn1nc(C(F)(F)F)cc1-c1cnc(N2CCc3cc(S(=O)(=O)Nc4c(F)cc(Cl)cc4F)cc(N4CCCC4=O)c32)nc1 | cell-free assay | competition with immobilised ligand | 1 µM | 100 |
| c1cnn2ncc(-c3ccnc(N4CCC45COC5)n3)c2c1 | binding |  | 1 µM | 78 |
